Screening results (PubChem BioAssay)
NPY-Y2 PAM-ag: potentiates or activates human NPY-Y2 receptor; P49146; cells expressing NPY-Y2, potentiator/agonist read-out; AID 1359; 220,000 tested, 0.45% active; activation, % at 3.6 µM; in the data active means activation above about 27%;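 further: cells stimulated with NPY near EC25 plus isoproterenol at EC100; 0% = vehicle plus submaximal agonist and 100% = vehicle plus saturating agonist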
Target sequence (P49146 whole entry, looked up): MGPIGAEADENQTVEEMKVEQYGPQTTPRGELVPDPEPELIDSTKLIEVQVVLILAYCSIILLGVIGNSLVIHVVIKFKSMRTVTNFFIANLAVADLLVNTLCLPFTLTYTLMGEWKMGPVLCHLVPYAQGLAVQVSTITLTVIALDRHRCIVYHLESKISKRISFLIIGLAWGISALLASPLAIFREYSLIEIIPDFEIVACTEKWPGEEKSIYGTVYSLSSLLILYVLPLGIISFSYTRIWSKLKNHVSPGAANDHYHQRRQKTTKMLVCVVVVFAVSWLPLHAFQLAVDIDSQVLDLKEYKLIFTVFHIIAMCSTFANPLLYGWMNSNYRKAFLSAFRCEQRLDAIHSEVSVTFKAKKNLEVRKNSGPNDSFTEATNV
NPY Y1 blocker: NPY-Y1 (human) receptor antagonism; 200,000 tested, 1% active; inhibition, % at 3.6 µM; HEK293-CNG Y1 cells, membrane potential fluorescence; NPY at EC95, then isoproterenol; P25929;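 active means inhibition above the campaign mean inhibition of all tested compounds plus 3 SD, cut at about 20% in these data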;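 further: 0% = DMSO wells given NPY plus isoproterenol and 100% = isoproterenol alone without NPY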
Target sequence (P25929 whole entry, looked up): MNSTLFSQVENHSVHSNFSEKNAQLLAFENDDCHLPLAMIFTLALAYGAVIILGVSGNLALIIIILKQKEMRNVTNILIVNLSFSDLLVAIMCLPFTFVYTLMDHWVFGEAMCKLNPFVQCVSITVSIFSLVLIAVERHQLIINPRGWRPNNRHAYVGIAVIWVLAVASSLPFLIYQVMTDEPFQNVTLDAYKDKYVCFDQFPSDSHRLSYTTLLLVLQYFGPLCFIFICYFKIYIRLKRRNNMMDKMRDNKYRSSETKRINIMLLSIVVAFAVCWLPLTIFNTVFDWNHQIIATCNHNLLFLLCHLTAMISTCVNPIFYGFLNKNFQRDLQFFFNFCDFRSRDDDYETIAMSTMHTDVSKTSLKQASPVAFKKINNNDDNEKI
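Material: HEK293 Y1/CNG channel cell line; also added: NPY (25 nM), isoproterenol (1 µM), Ro 20-1724 (25 µM); doses: one concentration, 3.6 µM, in 0.4% DMSO; schedule: compound incubation 1 h at room temperature, readout 45 min post-stimulation; technique: membrane potential fluorescence; measure: fluorescence ratio normalized to % inhibition between controls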
NPY-Y2 antag: antagonists of human neuropeptide Y receptor Y2; P49146; NPY-Y2 expressing cells, antagonist mode; inhibition, % at 2.7 µM; 140,000 tested, 0.99% active; AID 793; in the data active means inhibition above about 17%;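 further: 0% = vehicle with agonist challenge and 100% = reference antagonist with challenge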
NPY1 pot ag: potentiators or agonists of human neuropeptide Y receptor Y1. NPY-Y1 expressing cells, potentiator/agonist activation. activation, % at 3.6 µM. 220,000 tested, 0.37% active. AID 1304; in the data active means activation above about 33%, passing the limit was not always enough;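 further: cells stimulated with NPY at EC10 then isoproterenol at EC100; 0% = low agonist plus stimulus and 100% = saturating agonist plus stimulus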
NPY-Y2 pot conf: confirmation of human NPY-Y2 receptor potentiators or agonists | shares compounds with NPY-Y2 PAM-ag | cell-based NPY-Y2 potentiator/agonist assay | activation, % at 3.6 µM | 450 tested, 20% active; in the data active means activation above about 33%
NPY-Y1 potentiator: potentiates or activates NPY-Y1, counter-screen for NPY-Y2 hits; Y1 HEK293-CNG cells, membrane potential fluorescence; 450 tested, 20% active; shares compounds with NPY-Y2 PAM-ag; AID 1651; activation, % at 3.6 µM; in the data active means activation above about 45%;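 further: cells stimulated with submaximal NPY then isoproterenol with phosphodiesterase inhibitor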
NPY-Y1 ag 2: human NPY-Y1 agonism as NPY-Y2 potentiator counter-screen; shares compounds with NPY-Y2 PAM-ag; activation, % at 3.6 µM; 450 tested, 37% active; HEK293 Y1-CNGC, membrane potential fluorescence;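 active means activation above the mean of DMSO-only control wells plus 3 SD, cut at about 18% in these data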;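 further: cells stimulated with 1 µM isoproterenol plus the PDE inhibitor Ro 20-1724; 0% = isoproterenol with DMSO and no NPY and 100% = 40 nM NPY; Y1 agonists lower the membrane potential dye signal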
CNGC inhibitor: blocks CNG channel activity, counter-screen for NPY-Y2 potentiators | AID 1703 | 450 tested, 32% active | inhibition, % at 3.6 µM | HEK293-CNG parental, isoproterenol cAMP, membrane potential fluorescence | shares compounds with NPY-Y2 PAM-ag;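 active means inhibition above the control-well mean plus 3 SD of those wells, cut at about 22% in these data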;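 further: 0% = DMSO with isoproterenol and 100% = DMSO without isoproterenol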
NPY-Y2 ag 2: NPY-Y2 agonism, counter-screen for Y2 potentiators; shares compounds with NPY-Y2 PAM-ag; HEK293 Y2/CNGC cells, membrane potential fluorescence, agonist mode; activation, % at 3.6 µM; 450 tested, 56% active;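 active means activation above the mean of solvent-only control wells plus 3 SD, cut at about 10% in these data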;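 further: cells stimulated by isoproterenol with no NPY added so direct agonism is tested; 0% = DMSO with isoproterenol alone and 100% = NPY at EC100 plus isoproterenol; agonism lowers probe fluorescence through less cAMP and CNG channel opening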
* marks the source's active call; other numbers are inactive results. The list is not random: actives were taken first. Their share in the collection is about 1.8%.

What do the screens show for `COc1cc(C(=O)NNC2=CC(=O)CC(C)(C)C2)cc(OC)c1OC`?
NPY-Y2 PAM-ag: 44*; NPY Y1 blocker: -1; NPY-Y2 antag: 2; NPY1 pot ag: 32; NPY-Y2 pot conf: 3; NPY-Y1 potentiator: 2; NPY-Y1 ag 2: 7; CNGC inhibitor: 6; NPY-Y2 ag 2: 9

Results for COc1cccc(NC(=S)NN=C2CCCCCC2)c1 ?
NPY-Y2 PAM-ag: -6; NPY Y1 blocker: 1; NPY1 pot ag: -10

How did COC(=O)c1sccc1NC(=O)c1csc(C)c1 do in these assays?
NPY-Y2 PAM-ag: -1; NPY Y1 blocker: 4; NPY-Y2 antag: 1; NPY1 pot ag: -25

Results for Fc1ccc(Nc2ccnc(Nc3ccc(F)cc3)n2)cc1 ?
NPY-Y2 PAM-ag: 32*; NPY Y1 blocker: -5; NPY-Y2 antag: -3; NPY1 pot ag: 26; NPY-Y2 pot conf: 21; NPY-Y1 potentiator: 28; NPY-Y1 ag 2: 15; CNGC inhibitor: 24*; NPY-Y2 ag 2: 26*

How did COc1ccccc1N1C(=O)C2C(C(=O)c3ccccc3)=NN(c3ccccc3OC)C2C1=O (configuration not stated) do in these assays?
NPY-Y2 PAM-ag: 1; NPY1 pot ag: 7

Results for CCN1C(=O)C2(C(C#N)=C(N)Oc3n[nH]c(C(C)C)c32)c2ccccc21 (configuration not stated) ?
NPY-Y2 PAM-ag: -25; NPY Y1 blocker: 2; NPY-Y2 antag: 2; NPY1 pot ag: -15

What do the screens show for `Cc1nn(Cc2ccccc2Cl)c(C)c1C(=O)N1CCN(c2ccccc2)CC1`?
NPY-Y2 PAM-ag: 116*; NPY Y1 blocker: 12; NPY-Y2 antag: 6; NPY1 pot ag: 7; NPY-Y2 pot conf: 1; NPY-Y1 potentiator: -3; NPY-Y1 ag 2: -3; CNGC inhibitor: -5; NPY-Y2 ag 2: 6

What do the screens show for `CCOc1ccc(N(CC(=O)NC(C)(C)C)C(=O)c2ccco2)cc1`?
NPY-Y2 PAM-ag: -10; NPY Y1 blocker: 8; NPY-Y2 antag: 2; NPY1 pot ag: 12

What do the screens show for `CC(=O)Nc1ccc(S(=O)(=O)NCCSCc2c(Cl)cccc2Cl)cc1`?
NPY-Y2 PAM-ag: 36*; NPY Y1 blocker: -3; NPY-Y2 antag: 0; NPY1 pot ag: 3; NPY-Y2 pot conf: -1; NPY-Y1 potentiator: -4; NPY-Y1 ag 2: -11; CNGC inhibitor: -4; NPY-Y2 ag 2: -3

Results for NS(=O)(=O)c1ccc(O)c(N2C(=O)c3cccc4c(C(=O)O)ccc(c34)C2=O)c1 ?
NPY-Y2 PAM-ag: 1; NPY Y1 blocker: 3; NPY1 pot ag: -7

Results for Cc1ccc(S(=O)(=O)Nc2ccc(NC(=O)c3c(F)c(F)c(F)c(F)c3F)cc2)cc1 ?
NPY-Y2 PAM-ag: 35*; NPY Y1 blocker: -5; NPY1 pot ag: 38; NPY-Y2 pot conf: 23; NPY-Y1 potentiator: 35; NPY-Y1 ag 2: 26*; CNGC inhibitor: 28*; NPY-Y2 ag 2: 24*

Results for S=C1NCN(CCc2ccccc2)CN1 ?
NPY-Y2 PAM-ag: 73*; NPY1 pot ag: 6; NPY-Y2 pot conf: -1; NPY-Y1 potentiator: -3; NPY-Y1 ag 2: -5; CNGC inhibitor: 3; NPY-Y2 ag 2: 5

What do the screens show for `N#Cc1ccsc1NC(=O)c1ccc(Cl)c([N+](=O)[O-])c1`?
NPY-Y2 PAM-ag: 51*; NPY1 pot ag: -8; NPY-Y2 pot conf: -8; NPY-Y1 potentiator: -44; NPY-Y1 ag 2: -33; CNGC inhibitor: -15; NPY-Y2 ag 2: 10

How did COc1ccc(NC(=S)NC(NC(=O)c2cccc(Cl)c2)C(Cl)(Cl)Cl)c([N+](=O)[O-])c1 (configuration not stated) do in these assays?
NPY-Y2 PAM-ag: 37*; NPY Y1 blocker: -9; NPY-Y2 antag: -8; NPY1 pot ag: 39; NPY-Y2 pot conf: 22; NPY-Y1 potentiator: 33; NPY-Y1 ag 2: 20*; CNGC inhibitor: 20; NPY-Y2 ag 2: 33*

What do the screens show for `O=C(CSc1nnc(-c2ccccc2F)n1C1CC1)Nc1cccnc1Cl`?
NPY-Y2 PAM-ag: -7; NPY Y1 blocker: 3; NPY-Y2 antag: 1; NPY1 pot ag: 13

How did Cc1ccc(NC2=Nc3ccccc3CS2)cc1 do in these assays?
NPY-Y2 PAM-ag: 36*; NPY Y1 blocker: 6; NPY-Y2 antag: 1; NPY1 pot ag: 37; NPY-Y2 pot conf: 1; NPY-Y1 potentiator: -5; NPY-Y1 ag 2: 5; CNGC inhibitor: 4; NPY-Y2 ag 2: 6

How did Cc1cccc(C)c1NS(=O)(=O)c1ccc(NC(=O)c2ccc(Cl)c([N+](=O)[O-])c2)cc1 do in these assays?
NPY-Y2 PAM-ag: 38*; NPY Y1 blocker: -11; NPY-Y2 antag: -1; NPY1 pot ag: 29; NPY-Y2 pot conf: 35*; NPY-Y1 potentiator: 41; NPY-Y1 ag 2: 37*; CNGC inhibitor: 29*; NPY-Y2 ag 2: 43*

How did CC(C)C[C@H](NC(=O)c1nc[nH]c1C(=O)NC1CCN(C(=O)OC(C)(C)C)CC1)C(=O)OCc1ccccc1 do in these assays?
NPY-Y2 PAM-ag: 44*; NPY Y1 blocker: -10; NPY1 pot ag: 30; NPY-Y2 pot conf: 26; NPY-Y1 potentiator: 46*; NPY-Y1 ag 2: 20*; CNGC inhibitor: 22*; NPY-Y2 ag 2: 21*

What do the screens show for `c1ccc2c(-c3csc(-c4ccncc4)n3)c[nH]c2c1`?
NPY-Y2 PAM-ag: 33*; NPY Y1 blocker: -11; NPY1 pot ag: 34; NPY-Y2 pot conf: 28; NPY-Y1 potentiator: 53*; NPY-Y1 ag 2: 51*; CNGC inhibitor: 39*; NPY-Y2 ag 2: 34*

Results for Cc1ccc(NC(=O)NCCCc2ccccc2)cc1 ?
NPY-Y2 PAM-ag: -11; NPY Y1 blocker: 7; NPY-Y2 antag: 3; NPY1 pot ag: -7

What do the screens show for `O=C(Nc1ccccc1)OC1CCC2CC1CCC2OC(=O)Nc1ccccc1` (configuration not stated)?
NPY-Y2 PAM-ag: 31*; NPY Y1 blocker: 5; NPY-Y2 antag: 14; NPY1 pot ag: 40; NPY-Y2 pot conf: 51*; NPY-Y1 potentiator: 72*; NPY-Y1 ag 2: 55*; CNGC inhibitor: 38*; NPY-Y2 ag 2: 67*

Results for Cc1ccc(Nc2cc(C)nc(NCc3ccccc3)n2)cc1 ?
NPY-Y2 PAM-ag: -3; NPY Y1 blocker: 8; NPY-Y2 antag: 15; NPY1 pot ag: -60

How did CCC(=O)Nc1ccc(Cl)c(NC(=O)C(C)C)c1 do in these assays?
NPY-Y2 PAM-ag: 12; NPY Y1 blocker: 2; NPY-Y2 antag: 1; NPY1 pot ag: 3
